# Where “and” joins values, the source holds several entries; their conditions need not be identical. Identical values can stand only once.
# Tested on: U2OS
# Assay: Multiplex assay against U2OS
# Format: toxicity, cell-based
# Settings: human
# Outline: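 At seeding, live cells were stained with Hoechst33342, BioTracker Green Microtubule Cytoskeleton Dye, MitoTracker Red and Annexin V Alexa Fluor 680. After compound addition they were imaged on a CQ1 microscope at 37°C and 5% CO2, and CellPathfinder machine-learning gating sorted them into Hoechst high-intensity objects or normal cells, with normal cells further split into healthy, pyknosed or fragmented nuclei and pyknosed cells into mitotic or apoptotic. Tubulin, mitochondrial-mass and membrane-permeability phenotypes are given as per cents of cells with healthy nuclei.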
# [1] = 12 h, 1 µM, compound concentration 1 uM, replicate 1
# [2] = 12 h, 1 µM, compound concentration 1 uM, replicate 2
# [3] = 12 h, 10 µM, compound concentration 10 uM, replicate 1
# [4] = 12 h, 10 µM, compound concentration 10 uM, replicate 2
# [5] = 24 h, 1 µM, compound concentration 1 uM, replicate 1
# [6] = 24 h, 1 µM, compound concentration 1 uM, replicate 2
# [7] = 24 h, 10 µM, compound concentration 10 uM, replicate 1
# [8] = 24 h, 10 µM, compound concentration 10 uM, replicate 2
# [9] = 48 h, 1 µM, compound concentration 1 uM, replicate 1
# [10] = 48 h, 1 µM, compound concentration 1 uM, replicate 2
# [11] = 48 h, 10 µM, compound concentration 10 uM, replicate 1
# [12] = 48 h, 10 µM, compound concentration 10 uM, replicate 2
smiles,measurement,setting,value
CS(=O)(=O)N1CCCC(NC(=O)[C@H](CCC2CCCCC2)NC(=O)c2ccc(CNc3ncnc4c3nnn4-c3ccccc3)cc2)C1 (stereo partly specified) [SR-301],Population Apoptotic (%),[1],27% and 50% and 35%
same,Population Fragmented Nuclei (%),[1],13% and 7%
same,Population Healthy Nuclei (%),[1],74% and 76% and 79%
same,Population Hoechst High Intensity Objects (%),[1],5% and 4% and 3%
same,Population Membrane Permeable-Phenotype (%),[1],7% and 4% and 3%
same,Population Mitochondria Different-Phenotype (%),[1],11% and 9% and 8%
same,Population Mitotic Cells (%),[1],72% and 50% and 64%
same,Population Normal (%),[1],94% and 95% and 96%
same,Population Pyknosed Nuclei (%),[1],12% and 13%
same,Total Cell Count,[1],200 and 294 and 192
same,Population Apoptotic (%),[2],25% and 63% and 33%
same,Population Fragmented Nuclei (%),[2],14% and 11%
same,Population Healthy Nuclei (%),[2],81% and 70% and 89%
same,Population Hoechst High Intensity Objects (%),[2],19% and 13%
same,Population Membrane Permeable-Phenotype (%),[2],10% and 2%
same,Population Mitochondria Different-Phenotype (%),[2],20% and 14% and 10%
same,Population Mitotic Cells (%),[2],75% and 36% and 66%
same,Population Normal (%),[2],80% and 86%
same,Population Tubulin-Different-Phenotype (%),[2],21% and 19% and 12%
same,Total Cell Count,[2],135 and 58 and 69
same,Population Apoptotic (%),[3],81% and 62% and 53%
same,Population Fragmented Nuclei (%),[3],21% and 23% and 11%
same,Population Healthy Nuclei (%),[3],27% and 44% and 78%
same,Population Hoechst High Intensity Objects (%),[3],10% and 5%
same,Population Mitochondria Different-Phenotype (%),[3],39% and 28% and 22%
same,Population Mitotic Cells (%),[3],18% and 37% and 46%
same,Population Normal (%),[3],89% and 94%
same,Population Tubulin-Different-Phenotype (%),[3],39% and 52% and 28%
same,Total Cell Count,[3],202 and 154 and 295
same,Population Apoptotic (%),[4],80% and 75% and 41%
same,Population Fragmented Nuclei (%),[4],39% and 27%
same,Population Healthy Nuclei (%),[4],20% and 25% and 58%
same,Population Hoechst High Intensity Objects (%),[4],4% and 2%
same,Population Membrane Permeable-Phenotype (%),[4],61% and 54% and 30%
same,Population Mitochondria Different-Phenotype (%),[4],66% and 54% and 34%
same,Population Mitotic Cells (%),[4],20% and 25% and 58%
same,Population Normal (%),[4],95% and 97%
same,Population Pyknosed Nuclei (%),[4],39% and 47% and 20%
same,Population Tubulin-Different-Phenotype (%),[4],55% and 54% and 34%
same,Total Cell Count,[4],89 and 86 and 105
same,Population Apoptotic (%),[5],47% and 48%
same,Population Fragmented Nuclei (%),[5],10% and 5%
same,Population Healthy Nuclei (%),[5],82% and 75%
same,Population Hoechst High Intensity Objects (%),[5],3% and 0%
same,Population Membrane Permeable-Phenotype (%),[5],5% and 3% and 2%
same,Population Mitochondria Different-Phenotype (%),[5],6% and 8%
same,Population Mitotic Cells (%),[5],52% and 51%
same,Population Normal (%),[5],96% and 99%
same,Population Pyknosed Nuclei (%),[5],14% and 7%
same,Total Cell Count,[5],350 and 199 and 225
same,Population Fragmented Nuclei (%),[6],12% and 7%
same,Population Healthy Nuclei (%),[6],78% and 80% and 86%
same,Population Membrane Permeable-Phenotype (%),[6],7% and 6%
same,Population Mitochondria Different-Phenotype (%),[6],20% and 10%
same,Population Mitotic Cells (%),[6],87% and 60% and 55%
same,Population Normal (%),[6],80% and 95%
same,Population Pyknosed Nuclei (%),[6],9% and 12% and 6%
same,Population Tubulin-Different-Phenotype (%),[6],13% and 26% and 14%
same,Total Cell Count,[6],148 and 64 and 84
same,Population Apoptotic (%),[7],96% and 87% and 65%
same,Population Healthy Nuclei (%),[7],25% and 39% and 75%
same,Population Mitochondria Different-Phenotype (%),[7],29% and 16% and 13%
same,Population Normal (%),[7],89% and 92% and 96%
same,Population Pyknosed Nuclei (%),[7],39% and 38% and 13%
same,Population Tubulin-Different-Phenotype (%),[7],37% and 63% and 44%
same,Total Cell Count,[7],235 and 159 and 307
same,Population Apoptotic (%),[8],91% and 94% and 89%
same,Population Fragmented Nuclei (%),[8],25% and 32% and 19%
same,Population Hoechst High Intensity Objects (%),[8],15% and 21% and 9%
same,Population Mitotic Cells (%),[8],8% and 5% and 10%
same,Population Normal (%),[8],84% and 78% and 90%
same,Population Pyknosed Nuclei (%),[8],49% and 50% and 21%
same,Total Cell Count,[8],98 and 89 and 110
same,Population Apoptotic (%),[9],58% and 30%
same,Population Fragmented Nuclei (%),[9],3%
same,Population Healthy Nuclei (%),[9],84% and 87%
same,Population Hoechst High Intensity Objects (%),[9],1% and 0%
same,Population Membrane Permeable-Phenotype (%),[9],2% and 1%
same,Population Mitochondria Different-Phenotype (%),[9],9% and 7%
same,Population Mitotic Cells (%),[9],41% and 69% and 74%
same,Population Normal (%),[9],98% and 99%
same,Population Pyknosed Nuclei (%),[9],7%
same,Total Cell Count,[9],208 and 559 and 312
same,Population Apoptotic (%),[10],38% and 21% and 25%
same,Population Fragmented Nuclei (%),[10],4% and 7% and 9%
same,Population Healthy Nuclei (%),[10],83% and 76%
same,Population Membrane Permeable-Phenotype (%),[10],7% and 3%
same,Population Mitochondria Different-Phenotype (%),[10],13% and 8% and 12%
same,Population Mitotic Cells (%),[10],61% and 78% and 75%
same,Population Normal (%),[10],92% and 96% and 85%
same,Population Pyknosed Nuclei (%),[10],12% and 8% and 13%
same,Total Cell Count,[10],84 and 114 and 231
same,Population Apoptotic (%),[11],92% and 85% and 62%
same,Population Mitochondria Different-Phenotype (%),[11],17% and 14% and 9%
same,Population Normal (%),[11],89% and 91% and 96%
same,Population Tubulin-Different-Phenotype (%),[11],37% and 75% and 53%
same,Total Cell Count,[11],372 and 170 and 387
same,Population Apoptotic (%),[12],96% and 100% and 84%
same,Population Fragmented Nuclei (%),[12],23% and 17% and 12%
same,Population Healthy Nuclei (%),[12],38% and 68%
same,Population Membrane Permeable-Phenotype (%),[12],85% and 44%
same,Population Mitochondria Different-Phenotype (%),[12],81% and 74% and 35%
same,Population Mitotic Cells (%),[12],3% and 0% and 15%
same,Population Normal (%),[12],76% and 80% and 92%
same,Population Pyknosed Nuclei (%),[12],38% and 30% and 19%
same,Population Tubulin-Different-Phenotype (%),[12],81% and 82% and 30%
same,Total Cell Count,[12],84 and 107 and 142
CC[C@@]1(O)C(=O)OCc2c1cc1n(c2=O)Cc2cc3ccccc3nc2-1 [CAMPTOTHECIN],Population Healthy Nuclei (%),[1],34% and 42% and 78%
same,Population Membrane Permeable-Phenotype (%),[1],11% and 13% and 14%
same,Population Mitochondria Different-Phenotype (%),[1],25% and 31% and 35%
same,Population Normal (%),[1],48% and 90%
same,Population Pyknosed Nuclei (%),[1],13% and 7%
same,Population Tubulin-Different-Phenotype (%),[1],20% and 33%
same,Population Apoptotic (%),[2],22% and 36% and 16%
same,Population Fragmented Nuclei (%),[2],62% and 59% and 26%
same,Population Healthy Nuclei (%),[2],25% and 24% and 65%
same,Population Hoechst High Intensity Objects (%),[2],62% and 50% and 28%
same,Population Membrane Permeable-Phenotype (%),[2],10% and 9%
same,Population Mitochondria Different-Phenotype (%),[2],45% and 38% and 22%
same,Population Mitotic Cells (%),[2],77% and 64% and 83%
same,Population Normal (%),[2],37% and 49% and 71%
same,Population Pyknosed Nuclei (%),[2],12% and 15%
same,Population Apoptotic (%),[3],47%
same,Population Fragmented Nuclei (%),[3],13%
same,Population Healthy Nuclei (%),[3],74%
same,Population Hoechst High Intensity Objects (%),[3],6%
same,Population Membrane Permeable-Phenotype (%),[3],16%
same,Population Mitochondria Different-Phenotype (%),[3],24%
same,Population Mitotic Cells (%),[3],52%
same,Population Normal (%),[3],93%
same,Population Pyknosed Nuclei (%),[3],11%
same,Population Tubulin-Different-Phenotype (%),[3],31%
same,Total Cell Count,[3],161
same,Population Apoptotic (%),[4],18%
same,Population Fragmented Nuclei (%),[4],20%
same,Population Healthy Nuclei (%),[4],68%
same,Population Hoechst High Intensity Objects (%),[4],19%
same,Population Membrane Permeable-Phenotype (%),[4],13%
same,Population Mitochondria Different-Phenotype (%),[4],32%
same,Population Mitotic Cells (%),[4],81%
same,Population Normal (%),[4],80%
same,Population Pyknosed Nuclei (%),[4],10%
same,Population Tubulin-Different-Phenotype (%),[4],38%
same,Total Cell Count,[4],131
same,Population Apoptotic (%),[5],63% and 75% and 77%
same,Population Healthy Nuclei (%),[5],26% and 28% and 72%
same,Population Membrane Permeable-Phenotype (%),[5],36% and 32% and 15%
same,Population Mitochondria Different-Phenotype (%),[5],58% and 57% and 35%
same,Population Mitotic Cells (%),[5],36% and 24% and 22%
same,Population Normal (%),[5],43% and 46% and 91%
same,Population Pyknosed Nuclei (%),[5],15% and 18%
same,Population Tubulin-Different-Phenotype (%),[5],38% and 42% and 40%
same,Population Apoptotic (%),[6],54% and 62% and 80%
same,Population Fragmented Nuclei (%),[6],63% and 22%
same,Population Hoechst High Intensity Objects (%),[6],59% and 27%
same,Population Mitochondria Different-Phenotype (%),[6],54% and 50% and 33%
same,Population Mitotic Cells (%),[6],45% and 37% and 20%
same,Population Normal (%),[6],40% and 72%
same,Population Pyknosed Nuclei (%),[6],21% and 11%
same,Population Apoptotic (%),[7],80%
same,Population Fragmented Nuclei (%),[7],21%
same,Population Healthy Nuclei (%),[7],65%
same,Population Hoechst High Intensity Objects (%),[7],5%
same,Population Membrane Permeable-Phenotype (%),[7],14%
same,Population Mitochondria Different-Phenotype (%),[7],41%
same,Population Mitotic Cells (%),[7],20%
same,Population Normal (%),[7],94%
same,Population Pyknosed Nuclei (%),[7],13%
same,Population Tubulin-Different-Phenotype (%),[7],37%
same,Total Cell Count,[7],157
same,Population Apoptotic (%),[8],90%
same,Population Fragmented Nuclei (%),[8],25%
same,Population Healthy Nuclei (%),[8],64%
same,Population Hoechst High Intensity Objects (%),[8],10%
same,Population Membrane Permeable-Phenotype (%),[8],17%
same,Population Mitochondria Different-Phenotype (%),[8],35%
same,Population Mitotic Cells (%),[8],9%
same,Population Normal (%),[8],89%
same,Population Pyknosed Nuclei (%),[8],11%
same,Population Tubulin-Different-Phenotype (%),[8],42%
same,Total Cell Count,[8],112

# From ChEMBL document CHEMBL4689842, “EUbOPEN Chemogenomics Library wave 1” (2021)
